# Screens as filed in PubChem BioAssay.
# APJ antagonist = blocks the human apelin receptor APJ. P35414. CHO-K1 APJ beta-arrestin complementation, luminescence. inhibition, % at 20 µM. hit rate 0.32% among 330,000. AID 2521;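 active means inhibition above about 40% at 20 µM, limit read from the data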;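 further: cells challenged with 10 nM apelin-13 agonist together with compound; plate controls were apelin-13 plus DMSO wells for no effect and DMSO wells lacking apelin-13 for full effect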
# APJ ag = activates the human apelin receptor APJ; CHO-K1 APJ PathHunter beta-arrestin, luminescence; 0% DMSO wells, 100% apelin; activation, % at 20 µM; hit rate 0.11% among 330,000;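 active means activation more than six SD over the plate average, tested at 20 µM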;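 further: 0% = DMSO alone and 100% = apelin-13 at 10 nM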
#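 Assay system – PathHunter CHO-K1 APJ (AGTRL-1) beta-arrestin reporter cells · Compound – one dose, 20 µM compound, 1% DMSO · Timing – compound 90 min 25 °C, reagent 1 h · Measured by – luminescence from split beta-galactosidase complementation, Galacton Star/Emerald II substrate · Measure – beta-arrestin recruitment to APJ as agonist activity, luminescent signal · Benchmarks – DMSO vs Apelin-13 10 nM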
# CXCR6 block = blocks human CXCR6 beta-arrestin recruitment. inhibition, % at 20 µM. O00574. CHO-K1 PathHunter CXCR6 beta-arrestin, luminescence. hit rate 0.36% among 360,000; in the data active means inhibition above about 34%, passing the limit was not always enough;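 further: antagonist mode with CXCL16 agonist at 10 nM final; 0% = 10 nM CXCL16 with DMSO and 100% = unstimulated wells without agonist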
# EBI2 block = antagonists of human EBI2 receptor; P32249; EBI2 beta-arrestin recruitment, luminescence, 7a,25-OHC stimulated; inhibition, % at 5 µM; hit rate 0.81% among 360,000; AID 651636; in the data active means inhibition above about 38%;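 further: enzyme fragment complementation signal reports receptor beta-arrestin coupling in cells; 0% = agonist plus DMSO wells and 100% = wells without agonist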
# CCR6 antagonist = blocks CCL20-driven beta-arrestin recruitment at human CCR6; P51684; CHO-K1 CCR6 PathHunter beta-arrestin, luminescence, CCL20-stimulated; hit rate 0.49% among 340,000; inhibition, % at 20 µM;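 active means compounds whose inhibition of the agonist-driven luminescence signal at 20 µM reaches about 50%, limit read from the data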;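 further: cells stimulated with CCL20 at 14 nM final; plate controls were DMSO with CCL20 for no effect and DMSO without agonist for full effect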
# Target sequence (P51684 whole entry, looked up): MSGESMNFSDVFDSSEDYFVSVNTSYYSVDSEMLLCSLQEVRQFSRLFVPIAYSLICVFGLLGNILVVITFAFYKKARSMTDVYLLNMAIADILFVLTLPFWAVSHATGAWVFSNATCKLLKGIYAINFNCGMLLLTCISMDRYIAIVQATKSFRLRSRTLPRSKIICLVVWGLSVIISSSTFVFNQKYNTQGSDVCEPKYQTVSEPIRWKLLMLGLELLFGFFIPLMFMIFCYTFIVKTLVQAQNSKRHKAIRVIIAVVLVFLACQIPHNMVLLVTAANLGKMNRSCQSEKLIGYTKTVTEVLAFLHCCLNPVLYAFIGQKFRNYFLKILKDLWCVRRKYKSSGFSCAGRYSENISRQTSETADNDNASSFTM
# HTR2A ag = agonists of mouse serotonin 5-HT2A receptor (HTR2A); activation, % at 7.6 µM; hit rate 0.66% among 360,000; CHO-K1 mHTR2A beta-arrestin complementation, luminescence; percent of 30 µM serotonin response; P35363;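 active means activation above a run cutoff, the mean activation of all tested compounds plus 3 SD, cut at about 14% in these data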;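 further: 0% = plate median of compound wells and 100% = 30 µM serotonin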
# MOR ag counter = counter-screen for mouse HTR2A agonists: human mu opioid receptor agonists; shares compounds with HTR2A ag; hit rate 5.3% among 2,300; activation, % at 9.3 µM; U2OS OPRM1 beta-arrestin PathHunter, luminescence; DMSO 0%, DAMGO 9.3 µM 100%;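 active means mean activation above the mean of DMSO-only wells plus 3 SD, cut at about 0.5% in these data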
# m5-HT2A ag conf = confirmation of mouse HTR2A serotonin receptor agonists. activation, % at 7.6 µM. shares compounds with HTR2A ag. AID 624381. CHO-K1 PathHunter beta-arrestin recruitment, luminescence; DMSO 0%, 30 µM serotonin 100%. hit rate 19% among 2,300;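 active means mean activation across triplicates above the hit threshold derived in the original primary screen, cut at about 15% in these data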
# The depositor's hits bear a star; x = no result shown. A selection: hits, their analogues and other compounds. The true share with any hit is near 2.1%.
SMILES,APJ antagonist,APJ ag,CXCR6 block,EBI2 block,CCR6 antagonist,HTR2A ag,MOR ag counter,m5-HT2A ag conf
CCCCCCN1C(=O)CC(NC(=O)OCC2c3ccccc3-c3ccccc32)C/C=C\C1C(C)C (stereo not given),x,x,7,-84,11,16*,-1,-5
COc1ccccc1NS(=O)(=O)c1ccc(C)c(C(=O)NCC(c2cccs2)N2CCOCC2)c1 (stereo not given),x,x,-2,1,4,19*,0,-1
Cc1ccccc1-n1ccnc1SCC(=O)O,-5,-3,-10,3,2,17*,-1,-5
CCCC(=O)N1CCN(c2nc3ccccc3s2)CC1,-38,3,2,2,5,3,x,x
Cc1cnc(N)nc1-c1ccccc1,x,x,-4,-2,x,29*,0,-4
COC(=O)Cc1ccc(NC(=S)N2CCN(c3cccc(O)c3)CC2)cc1,-12,1,-8,-17,-5,24*,0,3
COc1ccc(OC)c(-c2cc(C(=O)N3CCN(c4ccccc4)CC3)no2)c1,-4,-2,8,-2,4,27*,-1,-5
Cc1ccccc1-n1ncc2c1CC(C)(C)CC2NC(=O)C1=CC(=O)CC(C)(C)O1 (stereo not given),11,-5,3,4,7,32*,-1,-3
Cc1ccc(NC(=O)CSCC(=O)N2c3ccccc3CCc3ccccc32)cc1,6,-3,-4,14,6,-4,x,x
O=C(NC1CCC(O)CC1)c1ccc(NS(=O)(=O)c2cccc([N+](=O)[O-])c2)cc1 (stereo not given),3,-1,-3,-14,3,15*,0,-4
CCOc1ccc(NC(=O)CN(C)C(=O)c2ccc(C3SCCS3)cc2)cc1OCC,9,-4,-3,-6,5,-8,x,x
COc1cc2c(cc1OC)C(c1ccc(Cl)cc1)=NCC2,-19,0,7,6,17,-6,x,x
Cc1ccccc1-n1c(SC(C)C(=O)NCC2CCCO2)nnc1-c1ccncc1 (stereo not given),x,x,3,2,12,15*,0,-1
Cc1ccccc1C(=O)c1cccn1CC(=O)NCc1ccccc1Cl,12,-5,1,7,20,26*,0,5
CCCC(=O)N1CC2(C)CN(C(=O)CCC)CC(CCC)(C1)C2=O,20,1,2,-9,8,16*,-1,-4
CC1(C)CC(=O)C2=C(C1)OC1=C(C(=O)CC(C)(C)C1)C2c1ccccc1,-3,4,5,-5,-4,-2,x,x
O=C(Nc1nnc(C2CC2)s1)c1cc(S(=O)(=O)N2CCCCC2)ccc1N1CCOCC1,-12,-2,-13,-2,15,24*,-1,-3
CC(C)(C)c1ccc(C(=O)N2CCN(c3nc4ccccc4o3)CC2)cc1,6,-2,-6,-4,9,17*,0,-1
CCOC(=O)C1CCN(c2nc(C)cc(C)c2C#N)CC1,-2,-6,2,3,6,16*,0,-3
COC(=O)c1ccc(/C=N/N2CCN(Cc3ccc(C)cc3C)CC2)cc1,15,1,-7,14,10,18*,0,15*
CNC(=O)c1ccc(Nc2nnc(-c3ccc(O)cc3)c3ccccc23)cc1,6,-2,2,-6,8,-3,x,x
CC1CCN(C(=O)COC(=O)c2cccs2)CC1,-7,-4,4,-5,-6,-1,x,x
COc1cc(/C=C2\C(=N)N3N=C(S(C)(=O)=O)SC3=NC2=O)ccc1OCCOc1ccc(C)cc1,20,-4,-4,-5,24,16*,-1,-2
Cc1nc(-c2nc(-c3c(C(=O)NNC(=O)Nc4cccc(Cl)c4)noc3C)cs2)cs1,-1,-5,-1,-5,1,19*,-1,52*
Cn1nnnc1N=N/C(=N/Nc1ccccc1)c1ccccc1,37,-7,44*,-4,87*,16*,0,-4
SMILES,APJ antagonist,APJ ag,CXCR6 block,EBI2 block,CCR6 antagonist,HTR2A ag,MOR ag counter,m5-HT2A ag conf
CCOc1ccccc1CN1CCNC(=O)C1CC(=O)NCc1nccn1CC (stereo not given),0,-3,-7,-7,-1,0,x,x
COc1cc(CNc2ncn[nH]2)cc(Br)c1OC,-5,-3,1,-9,-9,-1,x,x
Cc1cccc(-n2c(SCC(=O)N3CCC(C(=O)O)CC3)nc3ccccc3c2=O)c1C,10,-3,-7,4,5,5,x,x
CC1(C)C[C@H](O)[C@]2(CO)CC[C@]3(C)C(=CCC4[C@@]5(C)CC[C@H](O)C(C)(C)C5CC[C@]43C)[C@@H]2C1 (stereo not given in full),-12,-1,1,-21,-5,-1,x,x
O=C(Nc1ccccc1)c1ccc(-c2ccc(Br)cc2)o1,-3,-4,3,0,1,2,x,x
CN1C(=O)OC(C)(CCc2ccccc2)C1(C)O (stereo not given),-13,-2,-1,-1,4,-5,x,x
S=C(NC1CCCCC1)N1CCN(Cc2ccccc2)CC1,-3,-2,7,-15,15,2,x,x
CC(C)CNc1nnnc2c1sc1nc(N3CCOCC3)c3c(c12)CC(C)(C)SC3,10,-2,12,26,5,-8,x,x
CC(=O)N1C[C@H]2CON(C)[C@H]2C[C@H]1c1ccccc1Br,x,x,-3,-9,8,18*,-1,-4
CC1CN(C(=O)c2cc3cc(Cl)ccc3[nH]2)CC(C)O1 (stereo not given),-5,-3,-18,11,4,0,x,x
O=C(/C(=N/N=C/c1ccc(O)c(O)c1O)c1ccccc1)c1ccccc1,-9,2,18,-1,46,1,x,x
Cc1cc(C)n2c(=O)c3ccc(Cl)cc3nc2c1C#N,-1,1,-5,6,12,-4,x,x
c1cnc(N2CCN(Cc3c[nH]c4ccccc34)CC2)nc1,-9,-5,-14,1,-7,29*,-1,93*
NS(=O)(=O)c1ccc(NC(=S)N2CCN(c3ccc(Cl)c(Cl)c3)CC2)cc1,-21,4,-4,-2,5,35*,0,10
O=S(=O)(NCc1ccncc1)c1ccc(F)c(F)c1,x,x,-4,-16,x,2,x,x
